Measured values taken from PubChem BioAssay AID588785 (The Scripps Research Institute Molecular Screening Center, 2011).
Activity calls are given as the source filed them.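 How the source made its calls: active means spectra count ratio compound/DMSO 0.5 or lower for pPAFAH, with at most one off-target serine hydrolase also that low; inactive means ratio above 0.5 for pPAFAH, or two-plus off-targets hit.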

Columns and labels:
Assay in all cases: serine hydrolase selectivity in brain membranes, late-stage follow-up, selectivity assay for pPAFAH inhibitor project, biochemical, LC-MS/MS, mouse brain membrane proteome (AID 588785)
Pme1 = details: ABPP-MudPIT FP-biotin spectral counts, at 1 µM, active compounds read low
Method in brief: (§1)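 Detection: ABPP-MudPIT LC-MS/MS spectral counting. System: mouse brain membrane proteome. Quantity: proteome at 1 mg/mL protein. Replicates: 3–4 biological replicates. Measure: Compound/DMSO spectral-count ratio per protein. Timing: 30 min 37 °C compound, 2 h 25 °C probe. Medium: Tris buffer pH 8.0, 50 mM.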

Lipe = details: ABPP-MudPIT FP-biotin spectral counts, at 1 µM, active compounds read low
Method in brief: as §1

Ache = details: ABPP-MudPIT FP-biotin spectral counts, at 1 µM, active compounds read low
Method in brief: as §1

Pnpla6 = details: ABPP-MudPIT FP-biotin spectral counts, at 1 µM, active compounds read low
Method in brief: as §1

[1] = target: Prolyl endopeptidase (Mus musculus) (UniProt Q9QUR6); details: ABPP-MudPIT FP-biotin spectral counts, Prep, at 1 µM, active compounds read low
Sequence of Prolyl endopeptidase (Mus musculus) (Q9QUR6 whole entry, looked up): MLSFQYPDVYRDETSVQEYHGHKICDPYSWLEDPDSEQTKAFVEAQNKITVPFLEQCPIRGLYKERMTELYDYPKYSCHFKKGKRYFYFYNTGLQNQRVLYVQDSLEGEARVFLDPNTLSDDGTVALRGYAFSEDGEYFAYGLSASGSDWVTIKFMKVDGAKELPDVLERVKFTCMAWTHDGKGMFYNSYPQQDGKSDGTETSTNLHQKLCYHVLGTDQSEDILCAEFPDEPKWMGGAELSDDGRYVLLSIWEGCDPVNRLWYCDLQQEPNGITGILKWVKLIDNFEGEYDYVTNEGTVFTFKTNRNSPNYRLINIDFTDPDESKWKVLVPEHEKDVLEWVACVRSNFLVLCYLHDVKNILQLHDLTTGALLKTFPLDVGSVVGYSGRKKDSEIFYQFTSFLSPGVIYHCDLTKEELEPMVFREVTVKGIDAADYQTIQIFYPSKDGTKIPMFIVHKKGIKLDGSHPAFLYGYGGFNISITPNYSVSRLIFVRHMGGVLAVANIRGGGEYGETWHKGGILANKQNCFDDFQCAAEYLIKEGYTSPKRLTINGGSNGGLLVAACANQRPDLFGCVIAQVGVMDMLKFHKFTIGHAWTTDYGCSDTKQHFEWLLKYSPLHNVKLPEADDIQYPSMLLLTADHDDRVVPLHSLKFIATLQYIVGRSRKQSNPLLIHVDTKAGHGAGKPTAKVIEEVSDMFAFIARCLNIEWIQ
Method in brief: as §1

Abhd4 = Abhd4 (UniProt Q8VD66); details: ABPP-MudPIT FP-biotin spectral counts, at 1 µM, active compounds read low
Sequence of Abhd4 (Q8VD66 whole entry, looked up): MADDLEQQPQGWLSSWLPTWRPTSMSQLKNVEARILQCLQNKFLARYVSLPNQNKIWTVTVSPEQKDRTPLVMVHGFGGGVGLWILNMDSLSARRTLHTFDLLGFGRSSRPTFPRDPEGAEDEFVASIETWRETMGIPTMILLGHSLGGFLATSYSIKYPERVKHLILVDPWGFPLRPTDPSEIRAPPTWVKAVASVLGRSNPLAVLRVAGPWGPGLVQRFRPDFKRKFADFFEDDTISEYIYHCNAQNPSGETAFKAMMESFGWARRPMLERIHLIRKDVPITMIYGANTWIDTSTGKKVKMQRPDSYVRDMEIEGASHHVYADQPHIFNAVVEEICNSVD
Method in brief: as §1

Pla2g15 = details: ABPP-MudPIT FP-biotin spectral counts, at 1 µM, active compounds read low
Method in brief: as §1

Magl = details: ABPP-MudPIT FP-biotin spectral counts, at 1 µM, active compounds read low
Method in brief: as §1

[2] = target: Acyl-protein thioesterase 1 (Mus musculus) (UniProt P97823); details: ABPP-MudPIT FP-biotin spectral counts, Lypla1, at 1 µM, active compounds read low
Sequence of Acyl-protein thioesterase 1 (Mus musculus) (P97823 whole entry, looked up): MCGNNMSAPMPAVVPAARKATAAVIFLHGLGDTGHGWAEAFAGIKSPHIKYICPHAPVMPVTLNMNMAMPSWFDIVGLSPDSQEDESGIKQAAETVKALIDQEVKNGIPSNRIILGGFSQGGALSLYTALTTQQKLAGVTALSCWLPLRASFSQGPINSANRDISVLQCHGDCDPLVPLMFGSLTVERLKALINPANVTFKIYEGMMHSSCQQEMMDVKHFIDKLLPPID
Method in brief: as §1

Pafah1b3 = details: ABPP-MudPIT FP-biotin spectral counts, at 1 µM, active compounds read low
Method in brief: as §1

Pnpla8 = details: ABPP-MudPIT FP-biotin spectral counts, at 1 µM, active compounds read low
Method in brief: as §1

Prepl = details: ABPP-MudPIT FP-biotin spectral counts, at 1 µM, active compounds read low
Method in brief: as §1

Fasn = details: ABPP-MudPIT FP-biotin spectral counts, at 1 µM, active compounds read low
Method in brief: as §1

Abhd11 = details: ABPP-MudPIT FP-biotin spectral counts, at 1 µM, active compounds read low
Method in brief: as §1

Dpp9 = details: ABPP-MudPIT FP-biotin spectral counts, at 1 µM, active compounds read low
Method in brief: as §1

Parl = details: ABPP-MudPIT FP-biotin spectral counts, at 1 µM, active compounds read low
Method in brief: as §1

Rbbp9 = details: ABPP-MudPIT FP-biotin spectral counts, at 1 µM, active compounds read low
Method in brief: as §1

Acot3 = details: ABPP-MudPIT FP-biotin spectral counts, at 1 µM, active compounds read low
Method in brief: as §1

Prcp = details: ABPP-MudPIT FP-biotin spectral counts, at 1 µM, active compounds read low
Method in brief: as §1

Acot6 = details: ABPP-MudPIT FP-biotin spectral counts, at 1 µM, active compounds read low
Method in brief: as §1

Bat5 = details: ABPP-MudPIT FP-biotin spectral counts, at 1 µM, active compounds read low
Method in brief: as §1

[3] = target: Platelet-activating factor acetylhydrolase (Mus musculus) (UniProt Q60963); details: ABPP-MudPIT FP-biotin spectral counts, Pla2g7 (pPAFAH), at 1 µM, active compounds read low
Sequence of Platelet-activating factor acetylhydrolase (Mus musculus) (Q60963 whole entry, looked up): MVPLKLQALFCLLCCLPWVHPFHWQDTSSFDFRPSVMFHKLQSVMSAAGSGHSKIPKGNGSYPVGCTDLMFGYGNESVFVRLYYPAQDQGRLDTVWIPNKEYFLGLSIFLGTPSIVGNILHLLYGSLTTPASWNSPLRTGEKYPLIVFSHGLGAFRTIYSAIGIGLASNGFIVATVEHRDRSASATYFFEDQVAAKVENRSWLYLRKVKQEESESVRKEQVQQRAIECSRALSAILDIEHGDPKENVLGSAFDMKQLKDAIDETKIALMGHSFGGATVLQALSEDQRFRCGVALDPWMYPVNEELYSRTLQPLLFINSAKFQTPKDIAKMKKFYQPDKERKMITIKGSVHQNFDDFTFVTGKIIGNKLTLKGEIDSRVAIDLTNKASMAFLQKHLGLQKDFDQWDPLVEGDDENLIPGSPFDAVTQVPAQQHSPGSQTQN
Method in brief: as §1

Nceh1 = details: ABPP-MudPIT FP-biotin spectral counts, at 1 µM, active compounds read low
Method in brief: as §1

Esd = details: ABPP-MudPIT FP-biotin spectral counts, at 1 µM, active compounds read low
Method in brief: as §1

Pafah1b2 = details: ABPP-MudPIT FP-biotin spectral counts, at 1 µM, active compounds read low
Method in brief: as §1

Es1 = details: ABPP-MudPIT FP-biotin spectral counts, at 1 µM, active compounds read low
Method in brief: as §1

Lypla2 = details: ABPP-MudPIT FP-biotin spectral counts, at 1 µM, active compounds read low
Method in brief: as §1

Abhd12 = details: ABPP-MudPIT FP-biotin spectral counts, at 1 µM, active compounds read low
Method in brief: as §1

Acot7 = details: ABPP-MudPIT FP-biotin spectral counts, at 1 µM, active compounds read low
Method in brief: as §1

Fam108c1 = details: ABPP-MudPIT FP-biotin spectral counts, at 1 µM, active compounds read low
Method in brief: as §1

Fam108b1 = details: ABPP-MudPIT FP-biotin spectral counts, at 1 µM, active compounds read low
Method in brief: as §1

Apeh = details: ABPP-MudPIT FP-biotin spectral counts, at 1 µM, active compounds read low
Method in brief: as §1

[4] = target: Palmitoyl-protein thioesterase ABHD10, mitochondrial (Mus musculus) (UniProt Q6PE15); details: ABPP-MudPIT FP-biotin spectral counts, at 1 µM, active compounds read low
Sequence of Palmitoyl-protein thioesterase ABHD10, mitochondrial (Mus musculus) (Q6PE15 whole entry, looked up): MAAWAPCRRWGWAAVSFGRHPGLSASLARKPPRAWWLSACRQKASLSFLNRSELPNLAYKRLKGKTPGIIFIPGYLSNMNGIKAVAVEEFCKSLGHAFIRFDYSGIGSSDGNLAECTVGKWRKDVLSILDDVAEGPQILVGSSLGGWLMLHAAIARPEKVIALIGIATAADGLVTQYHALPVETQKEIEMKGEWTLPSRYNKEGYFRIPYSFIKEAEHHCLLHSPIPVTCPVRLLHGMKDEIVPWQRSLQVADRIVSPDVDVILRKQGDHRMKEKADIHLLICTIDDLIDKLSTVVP
Method in brief: as §1

Dpp8 = details: ABPP-MudPIT FP-biotin spectral counts, at 1 µM, active compounds read low
Method in brief: as §1

Fam108a = details: ABPP-MudPIT FP-biotin spectral counts, at 1 µM, active compounds read low
Method in brief: as §1

Acot1 = details: ABPP-MudPIT FP-biotin spectral counts, at 1 µM, active compounds read low
Method in brief: as §1

Acot2 = details: ABPP-MudPIT FP-biotin spectral counts, at 1 µM, active compounds read low
Method in brief: as §1

Lactb = details: ABPP-MudPIT FP-biotin spectral counts, at 1 µM, active compounds read low
Method in brief: as §1

Abhd3 = details: ABPP-MudPIT FP-biotin spectral counts, at 1 µM, active compounds read low
Method in brief: as §1

Faah = details: ABPP-MudPIT FP-biotin spectral counts, at 1 µM, active compounds read low
Method in brief: as §1

Tpp2 = details: ABPP-MudPIT FP-biotin spectral counts, at 1 µM, active compounds read low
Method in brief: as §1

[5] = target: Monoacylglycerol lipase ABHD6 (Mus musculus) (UniProt Q8R2Y0); details: ABPP-MudPIT FP-biotin spectral counts, at 1 µM, active compounds read low
Sequence of Monoacylglycerol lipase ABHD6 (Mus musculus) (Q8R2Y0 whole entry, looked up): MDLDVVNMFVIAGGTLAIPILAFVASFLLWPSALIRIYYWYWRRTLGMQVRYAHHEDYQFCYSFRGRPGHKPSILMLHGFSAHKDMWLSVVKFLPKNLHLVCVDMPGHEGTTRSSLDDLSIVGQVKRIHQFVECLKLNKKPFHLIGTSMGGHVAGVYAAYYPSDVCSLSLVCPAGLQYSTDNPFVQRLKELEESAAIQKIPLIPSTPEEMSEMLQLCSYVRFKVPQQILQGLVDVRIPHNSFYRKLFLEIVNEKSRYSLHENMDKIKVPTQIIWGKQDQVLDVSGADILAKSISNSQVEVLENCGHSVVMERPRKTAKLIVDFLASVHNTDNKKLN
Method in brief: as §1

Lyplal1 = details: ABPP-MudPIT FP-biotin spectral counts, at 1 µM, active compounds read low
Method in brief: as §1

Cc1cc(N2CCN(C(=O)Oc3ccc(-c4ccccc4)cn3)CC2)c2ccccc2n1
spectra count ratio compound/DMSO (Pme1): 1.3 (inactive)
spectra count ratio compound/DMSO (Lipe): 1.3 (inactive)
spectra count ratio compound/DMSO (Ache): 0.9 (inactive)
spectra count ratio compound/DMSO (Pnpla6): 0.8 (inactive)
spectra count ratio compound/DMSO [1]: 1.2 (inactive)
spectra count ratio compound/DMSO (Abhd4): 1 (inactive)
spectra count ratio compound/DMSO (Pla2g15): 0.8 (inactive)
spectra count ratio compound/DMSO (Magl): 1.3 (inactive)
spectra count ratio compound/DMSO [2]: 1.6 (inactive)
spectra count ratio compound/DMSO (Pafah1b3): 0.8 (inactive)
spectra count ratio compound/DMSO (Pnpla8): 0.9 (inactive)
spectra count ratio compound/DMSO (Prepl): 1.1 (inactive)
spectra count ratio compound/DMSO (Fasn): 1 (inactive)
spectra count ratio compound/DMSO (Abhd11): 1 (inactive)
spectra count ratio compound/DMSO (Dpp9): 1.1 (inactive)
spectra count ratio compound/DMSO (Parl): 1.1 (inactive)
spectra count ratio compound/DMSO (Rbbp9): 1.3 (inactive)
spectra count ratio compound/DMSO (Acot3): 0.8 (inactive)
spectra count ratio compound/DMSO (Prcp): 1 (inactive)
spectra count ratio compound/DMSO (Acot6): 1 (inactive)
spectra count ratio compound/DMSO (Bat5): 0.9 (inactive)
spectra count ratio compound/DMSO [3]: 0.1
spectra count ratio compound/DMSO (Nceh1): 1.1 (inactive)
spectra count ratio compound/DMSO (Esd): 1.2 (inactive)
spectra count ratio compound/DMSO (Pafah1b2): 0.8 (inactive)
spectra count ratio compound/DMSO (Es1): 0
spectra count ratio compound/DMSO (Lypla2): 1.7 (inactive)
spectra count ratio compound/DMSO (Abhd12): 1.1 (inactive)
spectra count ratio compound/DMSO (Acot7): 0.7 (inactive)
spectra count ratio compound/DMSO (Fam108c1): 1 (inactive)
spectra count ratio compound/DMSO (Fam108b1): 1.1 (inactive)
spectra count ratio compound/DMSO (Apeh): 0.9 (inactive)
spectra count ratio compound/DMSO [4]: 1.5 (inactive)
spectra count ratio compound/DMSO (Dpp8): 0.9 (inactive)
spectra count ratio compound/DMSO (Fam108a): 0.9 (inactive)
spectra count ratio compound/DMSO (Acot1): 1 (inactive)
spectra count ratio compound/DMSO (Acot2): 1.4 (inactive)
spectra count ratio compound/DMSO (Lactb): 0.7 (inactive)
spectra count ratio compound/DMSO (Abhd3): 1.3 (inactive)
spectra count ratio compound/DMSO (Faah): 0.8 (inactive)
spectra count ratio compound/DMSO (Tpp2): 1.2 (inactive)
spectra count ratio compound/DMSO [5]: 1.1 (inactive)
spectra count ratio compound/DMSO (Lyplal1): 1.2 (inactive)
